From ChEMBL document CHEMBL3243977, “Synthesis and antiestrogenic activity of [3,4-dihydro-2-(4-methoxyphenyl)-1-naphthalenyl][4-[2-(1-pyrrolidinyl)ethoxy]-phenyl]methanone, methanesulfonic acid salt” (J Med Chem, 1979)
Active and inactive are the calls of the source. No cut-off for these calls is given here.

Experiments:
Rattus norvegicus [1] = experiment: Postcoital antifertility activity in rat assessed as viable/resorbing fetuses at 1 ug, po qd for 11 days; format: functional, organism-based
Procedure, shortened: (§1)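 Female rats, 4–5 per group, given 11 daily oral or subcutaneous doses starting at the first evidence of breeding. They were killed on day 12 and checked for viable or resorbing fetuses. Results are given as animals pregnant out of animals treated.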

Rattus norvegicus [2] = experiment: Postcoital antifertility activity in rat assessed as viable/resorbing fetuses at 1 ug, sc qd for 11 days; format: functional, organism-based; procedure, shortened: as §1
Mus musculus [3] = experiment: Antiestrogenic activity in immature Cox mouse assessed as reduction of uterine wet weight at 300 ug, sc qd for 3 days in presence of 0.3 ug of estrone; format: functional
Procedure, shortened: (§2)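 Immature mice, ten per group, given the agent daily for 3 days by subcutaneous injection or by mouth. The agent went with estrone given subcutaneously (0.3 µg total dose in the table). Subcutaneous doses were in 0.1 mL corn oil, and doses are stated as total dose. Uterine wet weight was taken on day 4 and compared with estrone alone. Reported as mean difference in mg (SE) and % inhibition.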

Mus musculus [4] = experiment: Antiestrogenic activity in immature Cox mouse assessed as reduction of uterine wet weight at 100 ug, sc qd for 3 days in presence of 0.3 ug of estrone; format: functional; procedure, shortened: as §2
Mus musculus [5] = experiment: Antiestrogenic activity in immature Cox mouse assessed as reduction of uterine wet weight at 30 ug, sc qd for 3 days in presence of 0.3 ug of estrone; format: functional; procedure, shortened: as §2
Mus musculus [6] = experiment: Antiestrogenic activity in immature Cox mouse assessed as reduction of uterine wet weight at 10 ug, sc qd for 3 days in presence of 0.3 ug of estrone; format: functional; procedure, shortened: as §2
Mus musculus [7] = experiment: Antiestrogenic activity in immature Cox mouse assessed as reduction of uterine wet weight at 3 ug, sc qd for 3 days in presence of 0.3 ug of estrone; format: functional; procedure, shortened: as §2
Mus musculus [8] = experiment: Antiestrogenic activity in immature Cox mouse assessed as reduction of uterine wet weight at 1 ug, sc qd for 3 days in presence of 0.3 ug of estrone; format: functional; procedure, shortened: as §2
Mus musculus [9] = experiment: Antiestrogenic activity in immature Cox mouse assessed as reduction of uterine wet weight at 300 ug, po qd for 3 days in presence of 0.3 ug of estrone; format: functional; procedure, shortened: as §2
Mus musculus [10] = experiment: Antiestrogenic activity in immature Cox mouse assessed as reduction of uterine wet weight at 100 ug, po qd for 3 days in presence of 0.3 ug of estrone; format: functional; procedure, shortened: as §2
Mus musculus [11] = experiment: Antiestrogenic activity in immature Cox mouse assessed as reduction of uterine wet weight at 30 ug, po qd for 3 days in presence of 0.3 ug of estrone; format: functional; procedure, shortened: as §2
Mus musculus [12] = experiment: Antiestrogenic activity in immature Cox mouse assessed as reduction of uterine wet weight at 300 ug, sc qd for 3 days; format: functional
Mus musculus [13] = experiment: Antiestrogenic activity in immature Cox mouse assessed as reduction of uterine wet weight at 100 ug, sc qd for 3 days; format: functional
Mus musculus [14] = experiment: Antiestrogenic activity in immature Cox mouse assessed as reduction of uterine wet weight at 30 ug, sc qd for 3 days; format: functional
Mus musculus [15] = experiment: Antiestrogenic activity in immature Cox mouse assessed as reduction of uterine wet weight at 10 ug, sc qd for 3 days; format: functional
Mus musculus [16] = experiment: Antiestrogenic activity in immature Cox mouse assessed as reduction of uterine wet weight at 3 ug, sc qd for 3 days; format: functional
Mus musculus [17] = experiment: Antiestrogenic activity in immature Cox mouse assessed as reduction of uterine wet weight at 1 ug, sc qd for 3 days; format: functional
Rattus norvegicus [18] = experiment: Antiuterotropic activity in ovariectomized rat assessed as reduction of uterine weight at 3 ug, po qd for 7 days in presence of 17beta-estradiol (reference value: 268.7 +/- 10.3 mg); format: functional
Rattus norvegicus [19] = experiment: Antiuterotropic activity in ovariectomized rat assessed as reduction of uterine weight at 5 ug, po qd for 7 days in presence of 17beta-estradiol (reference value: 268.7 +/- 10.3 mg); format: functional
Rattus norvegicus [20] = experiment: Antiuterotropic activity in ovariectomized rat assessed as reduction of uterine weight at 10 ug, po qd for 7 days in presence of 17beta-estradiol (reference value: 268.7 +/- 10.3 mg); format: functional
Rattus norvegicus [21] = experiment: Uterotropic activity in ovariectomized rat assessed as increase of uterine weight at 1 ug, sc qd for 7 days; format: functional, Uterus; details: in the assay text read “1 mg” for “1 ug”
Procedure, shortened: (§3)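 Ovariectomized adult rats, five per group, treated daily for 7 days, orally or subcutaneously, with the agent in 0.1 mL corn oil. The value is the mean uterine weight in mg of the treated group minus that of the control group (eight animals). Significance was tested by Student's t test (p < 0.05).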

Rattus norvegicus [22] = experiment: Uterotropic activity in ovariectomized rat assessed as increase of uterine weight at 0.1 ug, po qd for 7 days; format: functional, Uterus; details: in the assay text read “0.1 mg” for “0.1 ug”; procedure, shortened: as §3
Rattus norvegicus [23] = experiment: Uterotropic activity in ovariectomized rat assessed as increase of uterine weight at 0.5 ug, po qd for 7 days; format: functional, Uterus; details: in the assay text read “0.5 mg” for “0.5 ug”; procedure, shortened: as §3
Rattus norvegicus [24] = experiment: Uterotropic activity in ovariectomized rat assessed as increase of uterine weight at 1 ug, po qd for 7 days; format: functional, Uterus; details: in the assay text read “1 mg” for “1 ug”; procedure, shortened: as §3
Rattus norvegicus [25] = experiment: Postcoital antifertility activity in rat assessed as viable/resorbing fetuses at 5 ug, po qd for 11 days; format: functional, organism-based; procedure, shortened: as §1
Rattus norvegicus [26] = experiment: Postcoital antifertility activity in rat assessed as viable/resorbing fetuses at 5 ug, sc qd for 11 days; format: functional, organism-based; procedure, shortened: as §1
Rattus norvegicus [27] = experiment: Postcoital antifertility activity in rat assessed as viable/resorbing fetuses at 0.5 ug, po qd for 11 days; format: functional, organism-based; procedure, shortened: as §1
Rattus norvegicus [28] = experiment: Postcoital antifertility activity in rat assessed as viable/resorbing fetuses at 0.5 ug, sc qd for 11 days; format: functional, organism-based; procedure, shortened: as §1

## COc1ccc(C(=O)C2=C(c3ccc(OC)cc3)CCc3ccccc32)cc1
Rattus norvegicus [1]
  Activity: inactive
Rattus norvegicus [2]; in the assay text read “at 1 mg” for “at 1 ug”
  Activity: inactive

## COc1ccc(C(=O)C2C(c3ccc(OC)cc3)=CCc3ccccc32)cc1 (configuration not stated)
Rattus norvegicus [1]
  Activity: inactive
Rattus norvegicus [2]
  Activity: inactive

## COc1ccc(C2=C(C(=O)c3ccc(OCCN4CCCC4)cc3)c3ccccc3CC2)cc1.CS(=O)(=O)O [TRIOXIFENE MESYLATE]
Mus musculus [3]
  inhibition (INH): 44.1%
Mus musculus [4]
  inhibition (INH): 53.5%
Mus musculus [5]
  inhibition (INH): 25.9%
Mus musculus [6]
  inhibition (INH): 22.8%
Mus musculus [7]
  inhibition (INH): 12.7%
Mus musculus [8]
  inhibition (INH): 0%
Mus musculus [9]
  inhibition (INH): 52.3%
Mus musculus [10]
  inhibition (INH): 49.2%
Mus musculus [11]
  inhibition (INH): 31.1%
Mus musculus [12]
  Activity: 19.1 mg
Mus musculus [13]
  Activity: 24.2 mg
Mus musculus [14]
  Activity: 21.2 mg
Mus musculus [15]
  Activity: 34 mg
Mus musculus [16]
  Activity: 28.8 mg
Mus musculus [17]
  Activity: 8.6 mg
Rattus norvegicus [18]
  Activity: 231.7 mg
Rattus norvegicus [19]
  Activity: 222.3 mg
Rattus norvegicus [20]
  Activity: 200.9 mg
Rattus norvegicus [21]
  Activity: 66.8 mg
Rattus norvegicus [22]
  Activity: 35 mg
Rattus norvegicus [23]
  Activity: 54.9 mg
Rattus norvegicus [24]
  Activity: 58.7 mg
Rattus norvegicus [25]
  Activity: Active
Rattus norvegicus [26]
  Activity: Active
Rattus norvegicus [1]
  Activity: Active
Rattus norvegicus [2]
  Activity: Active
Rattus norvegicus [27]
  Activity: inactive
Rattus norvegicus [28]
  Activity: inactive
